The record followed here is ChEMBL document CHEMBL1132304, “Characterization of "mini-nucleotides" as P2X receptor agonists in rat cardiomyocyte cultures. An integrated synthetic, biochemical, and theoretical study” (1999).

Molecules are shown by their SMILES. Active and inactive are the calls of the source. The calls are words filed in the database; no cut-off is given here.

The species entered for assay [1] is Rattus norvegicus. Description: In vitro effect on intracellular ca++ elevation was determined in comparison to the ATP at 10 uM on rat cardiomyocytes; Ca++ elevation; Not active. The assay is classed as functional. An outline of the steps: (§1)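 Cultured neonatal rat cardiomyocytes (3-5 days in vitro) on coverglasses were loaded with indo-1, and [Ca²⁺]i was estimated by the 405/495 nm emission ratio method under UV epifluorescence. Ligand was added at 100 µM, with ATP 10 µM as reference. The read-out was [Ca²⁺]i elevation in nM above the 100 nM basal level, from 2-3 experiments.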

Assay [2] is filed under the species Rattus norvegicus. Description: Compound was evaluated 1 min after drug application on rat cardiomyocytes; Not active. The assay is classed as functional. An outline of the steps:
(§2)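 Neonatal rat cardiomyocyte cultures (3-5 days in vitro, spontaneously contracting monolayers on collagen/gelatin-coated coverglasses) exposed to ligand at 100 µM. Contraction rate was recorded by video motion detector under phase-contrast microscopy at 37 °C in 95% air/5% CO₂, 1 min after drug application. The read-out was % reduction of heart rate from representative experiments.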

The species entered for assay [3] is Rattus norvegicus. Description: Inhibition of Ca++ elevation was determined in PPADS treated cardiac cells in rat; Complete inhibition. The assay is classed as functional, cell-based.
Assay [4] is filed under the species Rattus norvegicus. Description: In vitro effect on intracellular ca++ elevation was determined in comparison to the ATP at 10 uM on rat cardiomyocytes; Ca++ elevation. Type of assay: functional. An outline of the steps: as §1
Assay [5] is filed under the species Rattus norvegicus. Description: Inhibition of Ca++ elevation was determined in CPX treated cardiac cells in rat; No inhibition. The assay is classed as functional, cell-based.
Assay [6] is filed under the species Rattus norvegicus. Description: Compound was evaluated 1 min after drug application on rat cardiomyocytes. Type of assay: functional. Also noted: concentration or dose not given beside the values. The procedure, abridged: as §2
Assay [7] is filed under the species Rattus norvegicus. Description: Inhibition of Ca++ elevation was determined in PPADS treated cardiac cells in rat; No inhibition. Type of assay: functional, cell-based.
For assay [8], the species on record is Rattus norvegicus. Description: Inhibition of Ca++ elevation was determined in CPX treated cardiac cells in rat; Complete inhibition. The assay is classed as functional, cell-based.
The species named for assay [9] is Rattus norvegicus. Description: In vitro effect on intracellular ca++ elevation in comparison to the ATP at 10 uM on rat cardiomyocytes. The assay is classed as functional. The procedure, abridged: as §1
Assay [10] is filed under the species Rattus norvegicus. Description: In vitro effect on intracellular ca++ elevation was determined in comparison to the ATP at 10 uM on rat cardiomyocytes; Ca++ elevation; Not avtive. Type of assay: functional. An outline of the steps: as §1
The species named for assay [11] is Rattus norvegicus. Description: Inhibition of Ca++ elevation was determined in CPX treated cardiac cells in rat; Complete inhibition; Complete inhibition. Type of assay: functional, cell-based.
Assay [12] is filed under the species Rattus norvegicus. Description: In vitro effect on intracellular ca++ elevation was determined in comparison to the ATP at 10 uM on rat cardiomyocytes; Not active. The assay is classed as functional. The procedure, abridged:
as §1

For assay [13], the species on record is Rattus norvegicus. Description: Inhibition of Ca++ elevation was determined in PPADS treated cardiac cells in rat. Type of assay: functional. The procedure, abridged:
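Neonatal rat cardiomyocyte cultures. Cells were incubated 5 min with 100 µM PPADS (P2-R antagonist) before the agonist was added at 100 µM (ATP at 10 µM). Intracellular Ca²⁺ was measured by the indo-1 405/495 nm emission ratio (Grynkiewicz ratio method). Scored as complete inhibition (+), no inhibition (−), or partial.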

Turning to `Cn1c(=O)c2c(ncn2CCCOP(=O)(O)OP(=O)(O)OP(=O)(O)O)n(C)c1=O`, the “Ca2+ elevation” value in the assay filed under Rattus norvegicus [1] was “inactive”.
Turning to `Cn1c(Br)nc2c1c(=O)n(CCOP(=O)(O)O)c(=O)n2C`, in the assay listed under Rattus norvegicus [2], the NA entry is “inactive”. The inhibition entry in the assay listed under Rattus norvegicus [3] is recorded as “Total inhibition”. For the same compound, the “Ca2+ elevation” value in the assay filed under Rattus norvegicus [4] worked out at 80 nM. Also, in the assay listed under Rattus norvegicus [5], the inhibition result is “inactive”.
Consider `Cn1cnc2c1c(=O)n(CCOP(=O)(O)OP(=O)(O)OP(=O)(O)O)c(=O)n2C.N.N.N.N`, for which the “Reduction of heart rate” value in the assay listed under Rattus norvegicus [6] was found to be 3%. Moreover, the inhibition entry in the assay filed under Rattus norvegicus [7] was “inactive”. In addition, the “Ca2+ elevation” value in the assay filed under Rattus norvegicus [4] was determined as 54 nM. Further, the inhibition result in the assay listed under Rattus norvegicus [8] is “Total inhibition”.
Take `Cn1c(=O)c2c(ncn2CCOP(=O)(O)OP(=O)(O)OP(=O)(O)O)n(C)c1=O`: the inhibition entry in the assay listed under Rattus norvegicus [3] is reported as “Total inhibition”. Further, in the assay listed under Rattus norvegicus [6], the “Reduction of heart rate” value was found to be 64%. Besides, the “Ca2+ elevation” value in the assay listed under Rattus norvegicus [9] is on record as 87 nM. Further, the inhibition result in the assay filed under Rattus norvegicus [5] was “inactive”.
For the compound `Cn1cnc2c1c(=O)n(CCCOP(=O)(O)O)c(=O)n2C`, in the assay listed under Rattus norvegicus [10], the “Ca2+ elevation” value was “inactive”.
With `Cn1c(=O)c2c(ncn2CCCOP(=O)(O)O)n(C)c1=O`, the “Ca2+ elevation” value in the assay filed under Rattus norvegicus [10] is “inactive”.
As to `Cn1cnc2c1c(=O)n(CCCOP(=O)(O)OP(=O)(O)OP(=O)(O)O)c(=O)n2C.N.N.N.N`, the “Ca2+ elevation” value in the assay listed under Rattus norvegicus [4] was found to be 60 nM.
Regarding `Cn1cnc2c1c(=O)n(CCOP(=O)(O)O)c(=O)n2C.N.N`, the inhibition result in the assay listed under Rattus norvegicus [3] and in the assay listed under Rattus norvegicus [11] was “Total inhibition” throughout. For the same compound, the “Reduction of heart rate” value in the assay listed under Rattus norvegicus [6] is recorded as 10%. Further, the “Ca2+ elevation” value in the assay listed under Rattus norvegicus [4] came to 61 nM.
As for `Cn1c(=O)c2c(nc(Br)n2CCOP(=O)(O)O)n(C)c1=O`, the “Reduction of heart rate” value in the assay listed under Rattus norvegicus [6] was 17%. Besides, the “Ca2+ elevation” value in the assay listed under Rattus norvegicus [4] was 54 nM.
Turning to `Cn1c(=O)c2c(nc(Br)n2CCOP(=O)(O)OP(=O)(O)OP(=O)(O)O)n(C)c1=O`, the “Reduction of heart rate” value in the assay listed under Rattus norvegicus [6] is 32%. Besides, the “Ca2+ elevation” value in the assay listed under Rattus norvegicus [4] worked out at 37 nM.
For `Cn1c(=O)c2c(nc(Cl)n2CCOP(=O)(O)O)n(C)c1=O`, in the assay listed under Rattus norvegicus [6], the “Reduction of heart rate” value worked out at 95%. In addition, in the assay filed under Rattus norvegicus [4], the “Ca2+ elevation” value was 49 nM. The inhibition result in the assay filed under Rattus norvegicus [5] is “inactive”.
In the case of `Cn1c(=O)c2c(nc(Cl)n2CCOP(=O)(O)OP(=O)(O)OP(=O)(O)O)n(C)c1=O`, in the assay listed under Rattus norvegicus [3], the inhibition result is listed as “Total inhibition”. In addition, the “Reduction of heart rate” value in the assay filed under Rattus norvegicus [6] was determined as 28%. Moreover, in the assay filed under Rattus norvegicus [4], the “Ca2+ elevation” value was determined as 29 nM. Further, the inhibition entry in the assay filed under Rattus norvegicus [5] was “inactive”.
With `Cn1c(Sc2ccccc2)nc2c1c(=O)n(CCOP(=O)(O)O)c(=O)n2C`, the “Ca2+ elevation” value in the assay listed under Rattus norvegicus [12] is “inactive”.
On to `Cn1c(=O)c2c(ncn2CCOP(=O)(O)O)n(C)c1=O`, for which the inhibition entry in the assay filed under Rattus norvegicus [3] and in the assay listed under Rattus norvegicus [8] was “Total inhibition” throughout. The “Reduction of heart rate” value in the assay listed under Rattus norvegicus [6] amounted to 16%. The “Ca2+ elevation” value in the assay filed under Rattus norvegicus [4] is 80 nM.
With `Cn1c(=O)c2c(nc(Sc3ccccc3)n2CCOP(=O)(O)O)n(C)c1=O`, the “Ca2+ elevation” value in the assay listed under Rattus norvegicus [12] is “inactive”.
Usually Inhibition stands for the change of the read-out against control, counted positive when it falls. The compound `Nc1ncnc2c1ncn2[C@@H]1O[C@H](COP(=O)(O)OP(=O)(O)OP(=O)(O)O)[C@@H](O)[C@H]1O` [ADENOSINE TRIPHOSPHATE] yielded an Inhibition in the assay filed under Rattus norvegicus [13] of 60%. Moreover, in the assay listed under Rattus norvegicus [5], the inhibition result is “inactive”.
`Cn1c(=O)c2c(nc(Sc3ccccc3)n2CCOP(=O)(O)OP(=O)(O)OP(=O)(O)O)n(C)c1=O`: the “Ca2+ elevation” value in the assay filed under Rattus norvegicus [12] is “inactive”.
Turning to `CCOc1nc2c(c(=O)n(C)c(=O)n2C)n1CCOP(=O)(O)OP(=O)(O)OP(=O)(O)O`, in the assay listed under Rattus norvegicus [10], the “Ca2+ elevation” value was “inactive”.
For `Cn1c(Br)nc2c1c(=O)n(CCOP(=O)(O)OP(=O)(O)OP(=O)(O)O)c(=O)n2C`, in the assay listed under Rattus norvegicus [3], the inhibition result is given as “Total inhibition”. For the same compound, the “Reduction of heart rate” value in the assay listed under Rattus norvegicus [6] amounted to 50%. The “Ca2+ elevation” value in the assay listed under Rattus norvegicus [4] is on record as 94 nM.
On to `CCOc1nc2c(c(=O)n(C)c(=O)n2C)n1CCOP(=O)(O)O`, for which the “Ca2+ elevation” value in the assay filed under Rattus norvegicus [12] is “inactive”.
